Bioassay records from PubChem BioAssay.
Shown are actives, neighbours in structure and some others; about 3.9% of the full set was active somewhere.
UPR CHOP act: apoptotic UPR (CHOP) activation; CHO-CHOP luciferase reporter, luminescence; percent of tunicamycin response over DMSO baseline; activation, % at 10 µM; 330,000 tested, 0.34% active; AID 449763;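 active = at 10 µM dose, activation of 40% or more, normalized to positive control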
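System: CHO-CHOP luciferase reporter cell line; amount: 500 cells/well; buffer or medium: F12 medium containing 10% fetal bovine serum; incubation: 6 h compound exposure at 37 °C after overnight seeding; measured by: luciferase luminescence after 10 min with Steady-Glo reagent; evaluation: % reporter activation, DMSO baseline versus tunicamycin full activation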
697 NFkB inh: inhibitors of the PMA/ionomycin-induced NF-kB reporter in 697 B cells; 697 B-cell NF-kB luciferase reporter, 16 h; inhibition, % at 4 µM; 330,000 tested, 0.33% active; in the data active = inhibition above about 35%
Jurkat NFkB inh: inhibitors of the PMA/ionomycin-induced NF-kB reporter in Jurkat cells; inhibition, % at 4 µM; AID 435003; PMA/ionomycin-induced NF-kB luciferase reporter, luminescence; 330,000 tested, 0.53% active; in the data active = inhibition above about 50%
CHOP inh: CHOP inhibition in unfolded protein response; CHO-K1 CHOP-promoter luciferase, tunicamycin-induced, 15-18 h; inhibition, % at 10 µM; 220,000 tested, 3.8% active; AID 2732;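 active = compounds that reduced the stress-induced luciferase reporter signal by more than about 70% of percent inhibition, limit read from the data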
XBP1 UPR activ: activators of adaptive arm of unfolded protein response (XBP1); CHO-XBP1 luciferase reporter, IRE1-XBP1 UPR activation, luminescence; percent of tunicamycin response, DMSO as zero; AID 463104; 330,000 tested, 0.33% active; activation, % at 20 µM;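 active = versus positive control, 20 µM dose yields 30% or more activation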
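Assay system: IRE1-XBP1 luciferase reporter CHO line. Input: 1000 cells/well. Buffer or medium: F12 with 10% serum. Doses: 20 µM, 1% DMSO. Times: overnight seeding at 37 °C, 6 h compound treatment at 37 °C. Technique: Steady-Glo luciferase glow luminescence, 10 min after reagent addition.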
Gli-Sufu antag: antagonists of Gli-Sufu signaling | Sufu-KO-LIGHT fibroblasts, Gli luciferase reporter luminescence | inhibition, % at 5 µM | 340,000 tested, 0.74% active | AID 588413;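 active = inhibition above about 55%, limit read from the data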
CHOP confirm: confirmation of CHOP induction inhibitors | shares compounds with CHOP inh | CHO-CHOP promoter luciferase reporter, tunicamycin-induced, luminescence | inhibition, % at 10 µM | 2,100 tested, 45% active | AID 504437;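 active = mean of three repeat readings of reporter signal inhibition above a set limit, cut at about 70% in these data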
Hits are given with their value; - = inactive; . = no result shown.

SMILES	UPR CHOP act	697 NFkB inh	Jurkat NFkB inh	CHOP inh	XBP1 UPR activ	Gli-Sufu antag	CHOP confirm
CC(C)(C)c1cc(NC(=O)c2ccc(OC3CCCC3)cc2)no1	-	-	-	-	-	-	.
O=[N+]([O-])c1ccccc1C1Nc2cccc3cccc(c23)N1	-	-	-	106	-	-	-
CN(CCOc1ccccc1)C(=O)C1CCN(C(=O)c2ccc(F)cc2)CC1	-	-	-	.	-	-	.
COC(=O)/C(=C(/F)Sc1cc(C)c(O)c(C)c1)C(F)(F)F	-	-	-	97.5	-	-	118.3
Cc1ccccc1N1CCN(C(=O)c2ccc(Oc3ccc(C(F)(F)F)cn3)cc2)CC1	-	-	-	103.3	-	-	73.2
CN(C(=O)c1ccccc1-c1ccccc1C(=O)O)c1ccccc1	-	-	-	.	-	-	.
Cc1c(NC(=O)c2cc(-c3ccccc3)nc3ccccc23)c(=O)n(-c2ccccc2)n1C	-	-	-	.	-	-	.
COc1ccccc1NC(=O)c1c(N=Cc2ccccc2O)cnn1C	-	-	-	100.7	-	.	-
CCCc1cc(=O)[nH]c(SCC(=O)Nc2oc(C)c3c(C)n[nH]c(=O)c23)n1	-	-	-	.	-	-	.
FC(F)(F)c1cccc(N2CCN(C(=S)NC3CCCCC3)CC2)c1	-	-	-	-	-	-	.
CCCC(=O)Nc1cccc(-c2nc3cc(C)c(C)cc3o2)c1	-	-	-	105.2	-	-	-
COCCN=c1scc(-c2ccco2)n1/N=C/c1ccc(O)c(O)c1O	-	-	-	-	-	-	.
O=C(Nc1ccc(N2CCN(C(=O)c3cccs3)CC2)cc1)c1cccc(F)c1	-	-	-	.	-	-	.
Cc1ccc(NC(=O)Cn2nnc(C(=O)Nc3ccc(C)c(C)c3)c2N)cc1	-	-	-	96.9	-	-	-
O=C(Nc1ccc(Br)c(C(F)(F)F)c1)c1ccc(C(F)(F)F)cc1	-	-	-	101.8	-	-	98.1
Cc1n[nH]c(=S)n1/N=C/c1ccccc1OCc1ccc(Cl)cc1Cl	-	-	-	101.6	-	-	-
CCOCCCN1CN(Cc2ccco2)CNC1=S	-	-	-	-	-	-	.
O=C(c1ccc(Cl)cc1)c1c[nH]c(C(=O)NNc2cccc(Cl)n2)c1	-	-	-	99.7	-	-	95.6
Cc1cc(Br)c2c(c1)/C(=C/C(=O)c1cccs1)C(=O)N2	-	-	-	99.0	-	-	80.2
C=CCn1c(SCC(=O)c2[nH]c(C)c(C(=O)OC)c2C)nc2scc(-c3ccc(OC)c(OC)c3)c2c1=O	.	.	.	102	.	-	120
O=C(Nc1cc(Cl)cc(Cl)c1)c1cccc(OC(F)F)c1	-	-	-	97	-	-	-
O=[N+]([O-])c1cccc(/C=N/Nc2nc(NCc3ccccc3)nc(N3CCOCC3)n2)c1	-	-	-	104	-	-	-
Cc1ccc(CNc2ccc(N3CCN(C)CC3=O)cc2)cc1	-	-	-	.	-	-	.
Cc1cc(C(=O)COC(=O)c2ccc(F)cc2F)c(C)n1C1CC1	-	-	-	.	-	-	.
Cc1ccccc1Oc1cc(-n2ncc(Cl)c(Cl)c2=O)ncn1	.	.	.	108.2	.	-	118.7
SMILES	UPR CHOP act	697 NFkB inh	Jurkat NFkB inh	CHOP inh	XBP1 UPR activ	Gli-Sufu antag	CHOP confirm
O=C(Nc1ccc(F)c(Cl)c1)Nc1csc2ccccc12	-	-	-	98.9	-	-	-
c1ccc2c(c1)nnn1c3ccccc3nc21	-	-	-	-	-	.	.
Cc1occc1C(=O)N1CCN(S(=O)(=O)c2ccccc2)CC1	-	-	-	.	-	-	.
CCCCn1c(/N=C/c2ccc3c(c2)OCO3)nc2ccccc21	-	-	-	98	-	-	-
Cn1ncc(S(=O)(=O)Cc2ccccc2)c(Cl)c1=O	-	-	-	102.0	-	-	-
C[C@@]12CCC[C@@](C)(C(=O)O)C1CC[C@@]13C[C@@H](NCc4ccccc4)[C@@](C)(CCC12)C3 (some centres not stated)	-	-	-	.	-	-	.
O=C(CSc1nc2ccc(Cl)cc2[nH]1)c1c[nH]c2ccccc12	-	-	-	101	-	-	-
Cc1ccc(CNC(=O)C2CCN(c3nc(C)cc(C)n3)CC2)cc1	-	-	-	.	-	-	.
Cc1ccc(C(=O)NCCNC(=O)COc2ccc(Cl)cc2)cn1	-	-	-	.	-	-	.
Cn1cnc([N+](=O)[O-])c1S(=O)(=O)c1ccc(Cl)cc1	.	.	.	109.5	.	-	115.5
CCCCC(CC)C(=O)Oc1ccc(O)c(C(C)(C)C)c1 (configuration not stated)	-	-	-	104.0	-	-	117.4
CCCCn1cnc2c(SCc3ccc(Br)cc3)nc(N)nc21	.	.	.	.	.	-	.
N#Cc1ccccc1S(=O)(=O)N1CCN(C(=O)Cc2coc3cc(O)ccc23)CC1	-	-	-	.	-	-	.
Cc1ccccc1N(C(=O)Cc1c[nH]c2ccccc12)C(C(=O)NC1CCCCC1)c1ccco1 (configuration not stated)	-	-	-	103	-	-	-
COc1cc(NC(=O)CN2C(=O)COc3ccc(S(=O)(=O)N4CCOCC4)cc32)cc(OC)c1	-	-	-	.	-	-	.
CCOc1cc(C)c(-c2onc(C(F)(F)F)c2-c2csc(C)n2)c(O)c1	-	-	-	105	-	-	72
COc1cc2c3nnc(-c4ccccc4)c-3cn(Cc3ccccc3F)c2cc1OC	-	-	-	-	-	-	.
Nc1ccccc1SC/C=C/CSc1ccccc1N	-	-	-	.	-	-	.
Cc1cccc2c1NC(=O)/C2=C\C(=O)c1cccs1	-	-	-	110.2	-	-	-
Cc1cccnc1NC(=O)COc1ccc2oc3c(c2c1)CCCC3	-	-	-	-	-	-	.
CCc1ccccc1NC(=O)C1CCCN1S(=O)(=O)c1ccc(-c2ccc(=O)[nH]n2)s1 (configuration not stated)	-	-	-	.	-	-	.
CN=C(Nc1cc(Cl)ccc1Cl)SC1CC(=O)N(c2ccc(C(=O)OC)cc2)C1=O (configuration not stated)	-	-	-	105	-	-	-
